Data: ChEMBL document CHEMBL1122863, “Renin inhibitors. Syntheses of subnanomolar, competitive, transition-state analogue inhibitors containing a novel analogue of statine” (J Med Chem, 1985)
Residues, ends and D or L forms follow the SMILES beside them.

Experiments:
Renin [1] = molecular target: T1, Renin (Homo sapiens, UniProt P00797); test: Inhibition of human kidney renin
T1 sequence (P00797 whole entry): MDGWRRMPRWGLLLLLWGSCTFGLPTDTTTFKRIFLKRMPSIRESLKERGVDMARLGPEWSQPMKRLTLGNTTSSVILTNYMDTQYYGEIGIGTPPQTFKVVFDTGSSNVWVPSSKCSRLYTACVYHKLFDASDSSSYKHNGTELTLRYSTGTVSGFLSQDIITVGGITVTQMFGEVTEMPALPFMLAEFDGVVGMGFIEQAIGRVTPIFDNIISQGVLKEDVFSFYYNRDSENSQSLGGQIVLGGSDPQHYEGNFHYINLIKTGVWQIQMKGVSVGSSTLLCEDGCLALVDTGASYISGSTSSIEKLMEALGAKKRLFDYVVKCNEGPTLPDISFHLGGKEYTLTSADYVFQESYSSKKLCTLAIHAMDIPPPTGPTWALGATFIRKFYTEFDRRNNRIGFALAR
In short: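 Fluorometric assay with a synthetic tetradecapeptide substrate, pH 7.20 citrate/phosphate, 37 °C. Ki obtained by fitting to a competitive inhibition equation, sometimes from data pooled across two independent experiments. Reproducible within ±20%.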

Renin (Canis familiaris) = test: Inhibition of Renin
Renin [2] = molecular target: T1, Renin; test: Inhibition of human plasma renin; assay type: cell-free
In short: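 Renin in reconstituted lyophilized human plasma (high- or low-renin lots), acting on endogenous angiotensinogen. Angiotensin I was measured by radioimmunoassay at pH 7.4 phosphate, 37 °C, with 8-hydroxyquinoline or PMSF as angiotensinase inhibitor. Inhibitor stocks were 1.00×10⁻³ M in methanol or acetic acid. IC50 taken from several concentrations bracketing it.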

Pepsin A = Pepsin A (Sus scrofa, UniProt P00791); test: The compound was tested for inhibition of porcine pepsin.
Sequence of Pepsin A (P00791 whole entry): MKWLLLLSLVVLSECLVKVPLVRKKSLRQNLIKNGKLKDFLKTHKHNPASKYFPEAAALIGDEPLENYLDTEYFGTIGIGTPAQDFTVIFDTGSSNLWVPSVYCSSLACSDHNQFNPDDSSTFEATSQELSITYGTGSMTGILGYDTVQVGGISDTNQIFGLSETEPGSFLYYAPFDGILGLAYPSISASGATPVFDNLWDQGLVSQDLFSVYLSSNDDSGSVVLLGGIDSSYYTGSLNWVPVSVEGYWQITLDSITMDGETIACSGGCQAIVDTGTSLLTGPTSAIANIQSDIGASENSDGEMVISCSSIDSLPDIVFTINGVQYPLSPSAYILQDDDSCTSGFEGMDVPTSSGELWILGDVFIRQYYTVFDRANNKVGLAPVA

Mus musculus = species on record: Mus musculus; test: The compound was tested for inhibition of mouse submaxillary renin.; assay type: functional
In short: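 Mouse submaxillary gland renin was run like the human kidney renin assay: synthetic tetradecapeptide substrate, fluorometric read-out, pH 7.20 citrate/phosphate, 37 °C. Ki came from a competitive inhibition fit.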

Rhizopuspepsin = molecular target: T2, Rhizopuspepsin (Rhizopus microsporus var. chinensis, UniProt P06026); test: Inhibition of rhizopuspepsin
T2 sequence (P06026 whole entry): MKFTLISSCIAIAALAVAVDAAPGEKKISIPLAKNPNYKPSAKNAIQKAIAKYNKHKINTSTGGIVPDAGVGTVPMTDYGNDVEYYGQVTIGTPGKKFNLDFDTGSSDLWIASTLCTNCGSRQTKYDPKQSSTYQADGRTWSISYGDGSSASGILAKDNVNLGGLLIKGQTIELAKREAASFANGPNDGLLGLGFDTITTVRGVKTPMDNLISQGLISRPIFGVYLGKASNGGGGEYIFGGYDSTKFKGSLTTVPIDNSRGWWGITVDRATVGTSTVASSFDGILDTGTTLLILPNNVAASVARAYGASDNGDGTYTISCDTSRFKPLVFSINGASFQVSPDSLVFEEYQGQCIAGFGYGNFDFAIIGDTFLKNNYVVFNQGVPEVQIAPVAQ
In short: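 IC50 came from several inhibitor concentrations and was converted to Ki by the Cha equation, assuming competitive inhibition.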

CC(C)C[C@H](NC(=O)C[C@H](O)[C@H](CC1CCCCC1)NC(=O)[C@H](Cc1c[nH]cn1)NC(=O)COc1ccccc1)C(=O)N[C@@H](Cc1ccccc1)C(N)=O
Ki (Renin [1]): 14 nM | IC50 (Renin (Canis familiaris)): > 1000 nM | IC50 (Renin [2]): 1000 nM

CC(C)C[C@H](NC(=O)C[C@H](O)[C@H](Cc1ccccc1)NC(=O)[C@H](Cc1c[nH]cn1)NC(=O)COc1ccccc1)C(=O)N[C@@H](Cc1ccccc1)C(N)=O
Ki (Renin [1]): 580 nM | IC50 (Renin (Canis familiaris)): > 1000 nM | IC50 (Renin [2]): > 1000 nM

CC(C)C[C@H](NC(=O)C[C@H](O)[C@H](CC1CCCCC1)NC(=O)[C@H](Cc1c[nH]cn1)NC(=O)[C@H](Cc1ccccc1)NC(=O)OC(C)(C)C)C(=O)N[C@@H](Cc1ccccc1)C(N)=O (HELM PEPTIDE1{[CC(C)(C)OC(=O)[*:2]].F.H.[O=C(C[C@H](O)[C@H](CC1CCCCC1)N[*:1])[*:2]].L.F.[am]}$$$$V2.0)
Ki (Renin [1]): 0.88 nM | IC50 (Renin (Canis familiaris)): 13 nM | IC50 (Renin [2]): 2.2 nM

CC(C)CC(=O)N[C@@H](Cc1c[nH]cn1)C(=O)N1CCC[C@H]1C(=O)N[C@@H](Cc1ccccc1)C(=O)N[C@@H](Cc1c[nH]cn1)C(=O)N[C@@H](CC(C)C)[C@@H](O)CC(=O)N[C@@H](CC(C)C)C(=O)N[C@@H](Cc1ccccc1)C(N)=O (HELM PEPTIDE1{[CC(C)CC(=O)[*:2]].H.P.F.H.[CC(C)C[C@H](N[*:1])[C@@H](O)CC(=O)[*:2]].L.F.[am]}$$$$V2.0)
Ki (Pepsin A): 27 nM | Ki (Mus musculus): 14 nM | Ki (Rhizopuspepsin): 200 nM

CC(C)CC(=O)N[C@@H](Cc1c[nH]cn1)C(=O)N1CCC[C@H]1C(=O)N[C@@H](Cc1ccccc1)C(=O)N[C@@H](Cc1c[nH]cn1)C(=O)N[C@@H](CC1CCCCC1)C(O)CC(=O)N[C@@H](CC(C)C)C(=O)N[C@@H](Cc1ccccc1)C(N)=O (some centres not stated) (HELM PEPTIDE1{[CC(C)CC(=O)[*:2]].H.P.F.H.[O=C(CC(O)[C@H](CC1CCCCC1)N[*:1])[*:2]].L.F.[am]}$$$$V2.0)
Ki (Pepsin A): 28 nM | Ki (Mus musculus): 2.1 nM | Ki (Rhizopuspepsin): 230 nM

CC(C)C[C@H](NC(=O)C[C@H](O)[C@H](CC1CCCCC1)NC(=O)[C@H](Cc1c[nH]cn1)NC(=O)[C@H](Cc1ccccc1)NC(=O)OC(C)C)C(=O)N[C@@H](Cc1ccccc1)C(N)=O (HELM PEPTIDE1{[CC(C)OC(=O)[*:2]].F.H.[O=C(C[C@H](O)[C@H](CC1CCCCC1)N[*:1])[*:2]].L.F.[am]}$$$$V2.0)
Ki (Renin [1]): 1.1 nM | IC50 (Renin (Canis familiaris)): 20 nM | IC50 (Renin [2]): 5.1 nM

CCOC(=O)N[C@@H](Cc1ccccc1)C(=O)N[C@@H](Cc1c[nH]cn1)C(=O)N[C@@H](CC1CCCCC1)[C@@H](O)CC(=O)N[C@@H](CC(C)C)C(=O)N[C@@H](Cc1ccccc1)C(N)=O (HELM PEPTIDE1{[CCOC(=O)[*:2]].F.H.[O=C(C[C@H](O)[C@H](CC1CCCCC1)N[*:1])[*:2]].L.F.[am]}$$$$V2.0)
Ki (Renin [1]): 0.52 nM | IC50 (Renin (Canis familiaris)): 9.5 nM | IC50 (Renin [2]): 0.76 nM

CC(C)C[C@H](NC(=O)C[C@H](O)[C@H](CC(C)C)NC(=O)[C@H](Cc1c[nH]cn1)NC(=O)COc1ccccc1)C(=O)N[C@@H](Cc1ccccc1)C(N)=O (HELM PEPTIDE1{[O=C(COc1ccccc1)[*:2]].H.[CC(C)C[C@H](N[*:1])[C@@H](O)CC(=O)[*:2]].L.F.[am]}$$$$V2.0)
Ki (Renin [1]): 4100 nM
